This note sets out measurements from ChEMBL document CHEMBL3259611, “Suppression of inflammatory responses by handelin, a guaianolide dimer from Chrysanthemum boreale, via downregulation of NF-κB signaling and pro-inflammatory cytokine production” (J Nat Prod, 2014).

Calls of active or inactive are those of the source. No cut-off for these calls is given here.

The subject of data set [1] is RAW264.7. Kind of data set: Antiinflammatory activity in mouse RAW264.7 cells assessed as inhibition of LPS-induced COX2 protein expression at 20 uM after 16 hrs by Western blotting analysis relative to control. The class given is functional. An outline of the steps: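 RAW 264.7 cells given LPS (1 μg/mL) with or without compound for 16 h. Cell lysates were Western blotted for iNOS and COX-2 (6−15% SDS-PAGE, PVDF, ECL detection). Performed in triplicate.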

Data set [2] concerns RAW264.7. Briefly: Antiinflammatory activity in mouse RAW264.7 cells assessed as inhibition of LPS-induced nitric oxide production administered 30 mins prior to LPS challenge measured after 20 hrs by Griess assay. The class given is functional, cell-based. A digest of the protocol:
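RAW 264.7 cells at 3 × 10^5 cells/mL in phenol red-free 10% FBS DMEM, pretreated for 30 min, then given 1 μg/mL LPS for 20 h. Nitrite in the medium was read by Griess reaction at 540 nm against a sodium nitrite standard curve. % inhibition was calculated versus vehicle control, and IC50 by nonlinear regression. Mean ± SD of triplicates.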

Data set [3] is described as follows: Cytotoxicity against mouse RAW264.7 cells assessed as cell viability at 40 uM after 4 hrs by MTT assay relative to control. Conditions: read-out: Activity. The class given is cell-based. A digest of the protocol: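 RAW 264.7 cells plated at 3 × 10^5 cells/mL in phenol red-free 10% FBS–DMEM, incubated 24 h, then treated with compound plus 1 μg/mL LPS for 20 h. After the Griess step, MTT was added (final 500 μg/mL) for 4 h at 37 °C. Formazan dissolved in DMSO, A570 read; survival taken relative to control; triplicate.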
(Formazan colour is commonly taken as a measure of viable cells.)

Data set [4] deals with RAW264.7. Kind of data set: Inhibition of LPS-induced NFkappaB transcriptional activity in mouse RAW264.7 cells assessed as […] at 10 uM after 30 mins by Western blotting analysis relative to control. The class given is cell-based. An outline of the steps: (§1)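 Macrophages were exposed to compound for 30 min before LPS stimulation, with proteins extracted 30 min later. Nuclear extracts were prepared in Tris/KCl/NP-40 lysis buffer, then 420 mM NaCl buffer, and the cytosolic fraction was kept for IκB-α. Western blot on PVDF with ECL detection. Tests in triplicate; representative of three separate experiments.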
In general terms: A western blot detects proteins with antibodies after separation by electrophoresis.

Data set [5] deals with RAW264.7. Briefly: Antiinflammatory activity in mouse RAW264.7 cells assessed as inhibition of LPS-induced COX2 mRNA expression at 10 uM after 5 hrs by RT-PCR analysis relative to control. Type of data set: functional. A digest of the protocol: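 RAW 264.7 cells exposed to 1 μg/mL LPS with or without compound for 5 h. Total RNA was analysed by RT-PCR: 25−30 cycles with annealing at 55 °C. Products were separated on 2% agarose gel with SYBR-Safe staining. Experiments in triplicate.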

For data set [6], the target named is Mitogen-activated protein kinase 1 and 3 (ERK2 and ERK1) (Mus musculus) (UniProt P63085+Q63844). Kind of data set: Inhibition LPS-induced ERK1/2 phosphorylation at Thr202/Tyr204 in mouse RAW264.7 cells at 40 uM administered 30 mins prior to LPS challenge measured after 30 mins by Western blotting analysis. Type of data set: cell-based. An outline of the steps: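 RAW 264.7 cells pretreated with compound for 30 min, then stimulated with LPS for 30 min. Protein extracts were Western blotted for phosphorylated ERK and JNK (SDS-PAGE, PVDF, ECL detection).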
Sequence of Mitogen-activated protein kinase 1 and 3 (ERK2 and ERK1) (Mus musculus) (P63085 whole entry, looked up): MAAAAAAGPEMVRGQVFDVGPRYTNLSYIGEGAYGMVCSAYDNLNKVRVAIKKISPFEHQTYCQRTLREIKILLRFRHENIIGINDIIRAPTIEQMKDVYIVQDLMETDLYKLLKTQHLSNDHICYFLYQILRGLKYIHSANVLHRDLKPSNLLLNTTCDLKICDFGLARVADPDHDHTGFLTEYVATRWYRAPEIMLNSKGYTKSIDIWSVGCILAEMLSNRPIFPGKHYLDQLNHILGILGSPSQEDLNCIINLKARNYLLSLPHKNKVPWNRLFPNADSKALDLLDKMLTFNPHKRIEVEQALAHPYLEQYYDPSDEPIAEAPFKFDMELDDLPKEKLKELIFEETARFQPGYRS
Sequence of Mitogen-activated protein kinase 1 and 3 (ERK2 and ERK1) (Mus musculus) (Q63844 whole entry, looked up): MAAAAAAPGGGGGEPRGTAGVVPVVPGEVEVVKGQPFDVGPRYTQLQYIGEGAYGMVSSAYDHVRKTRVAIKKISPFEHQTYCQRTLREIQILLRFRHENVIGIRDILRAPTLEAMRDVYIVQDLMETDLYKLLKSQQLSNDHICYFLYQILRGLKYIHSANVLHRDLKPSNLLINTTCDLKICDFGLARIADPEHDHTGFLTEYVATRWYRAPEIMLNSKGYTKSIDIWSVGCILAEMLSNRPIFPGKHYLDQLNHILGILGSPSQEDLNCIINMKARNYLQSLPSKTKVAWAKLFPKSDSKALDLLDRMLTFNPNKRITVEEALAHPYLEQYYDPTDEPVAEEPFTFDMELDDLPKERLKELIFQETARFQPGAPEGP

For a further data set, the system named is Rattus norvegicus. Kind of data set: Antiinflammatory activity in rat paw edema model assessed as inhibition of carrageenan-induced paw edema at 10 mg/kg, po administered 30 mins prior to carrageenan challenge measured after 4 hrs relative to vehicle-treated control. Type of data set: functional. A digest of the protocol:
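Male SD rats (150−170 g) given compound orally in 0.5% CMC-Na 30 min before subplantar injection of 0.1 mL 1% carrageenan; the contralateral paw received saline. Paw volume was measured by plethysmometer from 0 to 6 h, with inhibition taken at 4 h versus vehicle. Mean ± SD, n = 6.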
In general terms: Carrageenan injected into the paw causes an acute inflammation.

The target in data set [7] is T1, Nuclear factor NF-kappa-B p105 subunit (Mus musculus) (UniProt P25799).
T1 sequence (whole entry): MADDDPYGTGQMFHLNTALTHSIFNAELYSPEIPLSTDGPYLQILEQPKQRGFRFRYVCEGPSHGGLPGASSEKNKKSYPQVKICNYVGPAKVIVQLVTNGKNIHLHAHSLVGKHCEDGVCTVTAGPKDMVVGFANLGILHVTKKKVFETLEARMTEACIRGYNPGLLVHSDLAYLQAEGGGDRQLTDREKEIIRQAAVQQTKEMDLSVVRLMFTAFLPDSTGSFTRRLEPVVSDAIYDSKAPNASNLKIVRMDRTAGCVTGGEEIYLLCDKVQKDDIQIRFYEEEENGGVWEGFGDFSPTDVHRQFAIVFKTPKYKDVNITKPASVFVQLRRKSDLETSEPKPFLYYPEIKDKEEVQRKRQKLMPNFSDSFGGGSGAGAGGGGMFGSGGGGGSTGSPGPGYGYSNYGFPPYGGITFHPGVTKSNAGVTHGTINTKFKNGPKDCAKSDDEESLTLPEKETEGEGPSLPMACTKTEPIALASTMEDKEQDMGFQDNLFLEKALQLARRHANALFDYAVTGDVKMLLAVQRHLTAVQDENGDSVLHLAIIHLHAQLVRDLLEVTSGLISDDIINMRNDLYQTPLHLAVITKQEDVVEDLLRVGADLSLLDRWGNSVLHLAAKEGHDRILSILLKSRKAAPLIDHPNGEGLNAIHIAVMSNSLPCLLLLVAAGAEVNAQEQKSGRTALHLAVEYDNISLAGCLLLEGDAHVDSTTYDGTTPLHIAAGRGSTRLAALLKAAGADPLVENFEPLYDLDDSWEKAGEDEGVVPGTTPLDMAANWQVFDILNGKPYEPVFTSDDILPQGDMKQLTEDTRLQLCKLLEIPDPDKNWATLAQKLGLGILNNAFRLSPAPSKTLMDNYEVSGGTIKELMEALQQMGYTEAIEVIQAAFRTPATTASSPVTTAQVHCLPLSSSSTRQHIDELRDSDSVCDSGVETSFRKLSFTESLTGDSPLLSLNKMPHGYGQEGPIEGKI
Briefly: Inhibition of LPS-induced NF-kappaB p50 binding to DNA in mouse RAW264.7 cells at 10 to 40 uM after 1.5 hrs by spectrophotometry. Type of data set: cell-based.

In a further data set the test system is Mus musculus. Kind of data set: Antiinflammatory activity in ICR mouse ear edema model assessed as inhibition of TPA-induced ear edema at 20 mg/kg, po administered 30 mins prior to TPA challenge measured after 4 hrs relative to vehicle-treated control. Type of data set: functional. A digest of the protocol:
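ICR mice (male, 18−20 g, 5 weeks old) dosed orally 30 min before TPA (1.0 μg in 20 μL acetone) was applied to inner and outer surfaces of the right ear. Killed by cervical dislocation after 4 h. Edema taken as the weight of a 5 mm punch biopsy of the right ear over the left. Ear homogenates were Western blotted for iNOS, COX-2 and IL-1β.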

Data set [8] has as its target Transcription factor p65 (Mus musculus) (UniProt Q04207). Kind of data set: Inhibition of LPS-induced NFkappaB P65 protein nuclear translocation in mouse RAW264.7 cells at 10 uM after 30 mins by Western blotting analysis relative to control. Type of data set: cell-based. An outline of the steps:
as §1

Data set [9] has the same target. Briefly: Inhibition of LPS-induced NF-kappaB p65 binding to DNA in mouse RAW264.7 cells at 10 to 40 uM after 1.5 hrs by spectrophotometry in presence of mutant oligonucleotide. Type of data set: cell-based.

Sequence of Transcription factor p65 (Mus musculus) (Q04207 whole entry): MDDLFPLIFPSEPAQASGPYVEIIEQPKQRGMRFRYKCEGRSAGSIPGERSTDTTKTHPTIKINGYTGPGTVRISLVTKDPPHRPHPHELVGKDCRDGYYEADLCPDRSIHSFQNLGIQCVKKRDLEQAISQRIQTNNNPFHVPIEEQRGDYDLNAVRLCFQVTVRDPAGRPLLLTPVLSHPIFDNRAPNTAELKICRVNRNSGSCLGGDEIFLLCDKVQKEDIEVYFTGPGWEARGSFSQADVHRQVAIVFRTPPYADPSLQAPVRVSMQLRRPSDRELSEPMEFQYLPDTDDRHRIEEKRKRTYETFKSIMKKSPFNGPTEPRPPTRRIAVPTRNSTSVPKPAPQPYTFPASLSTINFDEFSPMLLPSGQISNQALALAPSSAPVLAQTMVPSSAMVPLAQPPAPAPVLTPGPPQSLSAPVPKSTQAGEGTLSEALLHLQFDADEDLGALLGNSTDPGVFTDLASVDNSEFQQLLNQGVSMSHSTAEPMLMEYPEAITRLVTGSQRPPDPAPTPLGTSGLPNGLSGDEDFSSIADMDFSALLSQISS

With `C=C1C(=O)O[C@@H]2[C@@H]3[C@@]4(C=C[C@@]3(C)[C@]3(C4)C(=O)O[C@@H]4[C@H]5C(C)=CC[C@H]5[C@](C)(O)C[C@H](OC(C)=O)[C@H]43)[C@](C)(O)CC[C@@H]12`, the “fold change (FC)” value in the data set with RAW264.7 [1] turned out to be 0.2; in the data set on RAW264.7 [4] it was 1.91; in the data set with RAW264.7 [5], 0.63; in data set [6], 0.21. Further, the IC50 (commonly the concentration needed to halve the response being measured) in the data set with RAW264.7 [2] is 6.7 µM. The inhibition result in the data set on RAW264.7 [2] was “Dose-dependent effect”. The viability at 4 h, 40 µM in [3] amounted to 83%. For the same molecule, the inhibition in vivo (as a rule, the change of the read-out against control, counted positive when it falls) at 10 mg/kg in the data set with Rattus norvegicus turned out to be 22%. Besides, the inhibition result in data set [7], in data set [8] and in data set [9] was “Active” in each case. In addition, the inhibition in vivo at 20 mg/kg with Mus musculus worked out at 56%.
